From ChEMBL document CHEMBL3407473, “5'-(N-aminoacyl)-sulfonamido-5'-deoxyadenosine: attempts for a stable alternative for aminoacyl-sulfamoyl adenosines as aaRS inhibitors” (2015)
Values after ≈ are worked out from the molar mass of the structure shown. Active and inactive are the calls of the source. No cut-off for these calls is given here.

System: Candida albicans
Test: Antimicrobial activity against Candida albicans CO11 after 18 hrs by broth dilution method
Type: functional
Conditions: CO11, 18 h
Procedure, shortened: (§1)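 Strains grown overnight in LB, then subcultured the next day in fresh LB. Compounds serially diluted in LB in 96-well plates with cell suspension. Growth read as optical density. Highest concentration tested […], as printed. Broth dilution run in triplicate. MIC50 taken from the OD readings.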

MIC50 [µM]	Compound
> 100	Nc1ncnc2c1ncn2[C@@H]1O[C@H](CS(=O)(=O)NC(=O)[C@@H](N)Cc2ccc(O)cc2)[C@@H](O)[C@H]1O
> 100	Nc1ncnc2c1ncn2[C@@H]1O[C@H](CS(=O)(=O)NC(=O)[C@@H](N)CC(=O)O)[C@@H](O)[C@H]1O
> 100	CC[C@H](C)[C@H](N)C(=O)NS(=O)(=O)C[C@H]1O[C@@H](n2cnc3c(N)ncnc32)[C@H](O)[C@@H]1O
> 100	CC(C)C[C@H](N)C(=O)NS(=O)(=O)C[C@H]1O[C@@H](n2cnc3c(N)ncnc32)[C@H](O)[C@@H]1O
> 100	Nc1ncnc2c1ncn2[C@@H]1O[C@H](CS(=O)(=O)NC(=O)[C@@H](N)CO)[C@@H](O)[C@H]1O
> 100	NCC(=O)NS(=O)(=O)C[C@H]1O[C@@H](n2cnc3c(N)ncnc32)[C@H](O)[C@@H]1O

System: Escherichia coli
Test: Antimicrobial activity against wild-type Escherichia coli after 18 hrs by broth dilution method
Type: functional
Conditions: not given
Procedure, shortened: as §1

MIC50 [µM]	Compound
> 100	Nc1ncnc2c1ncn2[C@@H]1O[C@H](CS(=O)(=O)NC(=O)[C@@H](N)Cc2ccc(O)cc2)[C@@H](O)[C@H]1O
50 (≈ 22.3 µg/mL)	Nc1ncnc2c1ncn2[C@@H]1O[C@H](CS(=O)(=O)NC(=O)[C@@H](N)CC(=O)O)[C@@H](O)[C@H]1O
> 100	CC[C@H](C)[C@H](N)C(=O)NS(=O)(=O)C[C@H]1O[C@@H](n2cnc3c(N)ncnc32)[C@H](O)[C@@H]1O
> 100	CC(C)C[C@H](N)C(=O)NS(=O)(=O)C[C@H]1O[C@@H](n2cnc3c(N)ncnc32)[C@H](O)[C@@H]1O
> 100	Nc1ncnc2c1ncn2[C@@H]1O[C@H](CS(=O)(=O)NC(=O)[C@@H](N)CO)[C@@H](O)[C@H]1O
> 100	NCC(=O)NS(=O)(=O)C[C@H]1O[C@@H](n2cnc3c(N)ncnc32)[C@H](O)[C@@H]1O

System: Micrococcus luteus
Test: Antimicrobial activity against Sarcina lutea ATCC 9341 after 18 hrs by broth dilution method
Type: functional
Conditions: ATCC 9341, 18 h
Procedure, shortened: as §1

MIC50 [µM]	Compound
> 100	Nc1ncnc2c1ncn2[C@@H]1O[C@H](CS(=O)(=O)NC(=O)[C@@H](N)Cc2ccc(O)cc2)[C@@H](O)[C@H]1O
> 100	Nc1ncnc2c1ncn2[C@@H]1O[C@H](CS(=O)(=O)NC(=O)[C@@H](N)CC(=O)O)[C@@H](O)[C@H]1O
> 100	CC[C@H](C)[C@H](N)C(=O)NS(=O)(=O)C[C@H]1O[C@@H](n2cnc3c(N)ncnc32)[C@H](O)[C@@H]1O
> 100	CC(C)C[C@H](N)C(=O)NS(=O)(=O)C[C@H]1O[C@@H](n2cnc3c(N)ncnc32)[C@H](O)[C@@H]1O
> 100	Nc1ncnc2c1ncn2[C@@H]1O[C@H](CS(=O)(=O)NC(=O)[C@@H](N)CO)[C@@H](O)[C@H]1O
> 100	NCC(=O)NS(=O)(=O)C[C@H]1O[C@@H](n2cnc3c(N)ncnc32)[C@H](O)[C@@H]1O

System: Escherichia coli
Test: Inhibition of aminoacyl tRNA synthetase in wild-type Escherichia coli S30 cell extract asessed as inhibition of [14C]-radiolabeled aminoacid incorporation at 50 uM after 5 mins by liquid scintillation counting analysis
Conditions: not given
Procedure, shortened: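 Inhibitor incubated with 3 L E. coli wt S30 extract, as printed. Aminoacylation mix: Tris.HCl 30 mM pH 8.0, DTT 1 mM, bulk E. coli tRNA 5 g/l, ATP 3 mM, KCl 30 mM, MgCl2 8 mM, 14C-labelled amino acid 40 M (200 mCi/mmol), units as printed. Samples spotted on papers, washed with cold 10% TCA then acetone, dried. Radioactivity read by scintillation counting.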

inhibition	Compound
Active	Nc1ncnc2c1ncn2[C@@H]1O[C@H](CS(=O)(=O)NC(=O)[C@@H](N)CC(=O)O)[C@@H](O)[C@H]1O

System: Staphylococcus aureus
Test: Antimicrobial activity against Staphylococcus aureus ATCC 6538 after 18 hrs by broth dilution method
Type: functional
Conditions: ATCC 6538, 18 h
Procedure, shortened: as §1

MIC50 [µM]	Compound
> 100	Nc1ncnc2c1ncn2[C@@H]1O[C@H](CS(=O)(=O)NC(=O)[C@@H](N)Cc2ccc(O)cc2)[C@@H](O)[C@H]1O
> 100	Nc1ncnc2c1ncn2[C@@H]1O[C@H](CS(=O)(=O)NC(=O)[C@@H](N)CC(=O)O)[C@@H](O)[C@H]1O
> 100	CC[C@H](C)[C@H](N)C(=O)NS(=O)(=O)C[C@H]1O[C@@H](n2cnc3c(N)ncnc32)[C@H](O)[C@@H]1O
> 100	CC(C)C[C@H](N)C(=O)NS(=O)(=O)C[C@H]1O[C@@H](n2cnc3c(N)ncnc32)[C@H](O)[C@@H]1O
> 100	Nc1ncnc2c1ncn2[C@@H]1O[C@H](CS(=O)(=O)NC(=O)[C@@H](N)CO)[C@@H](O)[C@H]1O
> 100	NCC(=O)NS(=O)(=O)C[C@H]1O[C@@H](n2cnc3c(N)ncnc32)[C@H](O)[C@@H]1O
